Experimental data as given in ChEMBL document CHEMBL1275391, “Design, synthesis, and preclinical evaluation of new 5,6- (or 6,7-) disubstituted-2-(fluorophenyl)quinolin-4-one derivatives as potent antitumor agents” (J Med Chem, 2010).

Legend:
NCI/ADR-RES = experiment: Growth inhibition of human NCI/ADR-RES cells; assay type: functional
OVCAR-4 = experiment: Growth inhibition of human OVCAR4 cells; assay type: functional
Malme-3M = experiment: Growth inhibition of human MALME-3M cells; assay type: functional
HCT-15 = experiment: Growth inhibition of human HCT15 cells; assay type: functional
NCI-H23 = experiment: Growth inhibition of human NCI-H23 cells; assay type: functional
SF-295 = experiment: Growth inhibition of human SF295 cells; assay type: functional
[1] = target: cGMP-specific 3',5'-cyclic phosphodiesterase (Homo sapiens) (UniProt O76074); experiment: Inhibition of human PDE5 at 10 uM
786-0 = experiment: Growth inhibition of human 786-0 cells; assay type: functional
OVCAR-8 = experiment: Growth inhibition of human OVCAR8 cells; assay type: functional
UO-31 = experiment: Growth inhibition of human UO31 cells; assay type: functional
SK-OV-3 = experiment: Growth inhibition of human SKOV3 cells; assay type: functional
A498 = experiment: Growth inhibition of human A498 cells; assay type: functional
IGROV-1 = experiment: Growth inhibition of human IGROV1 cells; assay type: functional
[2] = Cytotoxicity against human Hep3B cells after 48 hrs by MTT assay; assay type: functional, cell-based, Hep 3B2
Summary of the method: (§1)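 Cells exposed to a range of compound concentrations for 48 h, washed once with PBS, then incubated with MTT for 2 h. Formazan dissolved in DMSO and absorbance read at 570 nm. IC50 taken as the concentration giving 50% inhibition of proliferation.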

K562 = experiment: Growth inhibition of human K562 cells; assay type: functional
UGT1A1 = UGT1A1 (Homo sapiens, UniProt P22309); experiment: Inhibition of human UGT1A1 at 10 uM
SK-MEL-5 = experiment: Growth inhibition of human SK-MEL-5 cells; assay type: functional
HL-60 = experiment: Cytotoxicity against human HL60 cells after 48 hrs by MTT assay; assay type: functional, cell-based; settings: HL-60, 48 h; summary of the method: as §1
UACC-257 = experiment: Growth inhibition of human UACC257 cells; assay type: functional
OVCAR-3 = experiment: Growth inhibition of human OVCAR-3 cells; assay type: functional
HOP-92 = experiment: Growth inhibition of human HOP92 cells; assay type: functional
SNB-19 = experiment: Growth inhibition of human SNB19 cells; assay type: functional
[3] = target: Insulin-like growth factor 1 receptor (Homo sapiens) (UniProt P08069); experiment: Inhibition of tyrosine phosphorylation of IGF1R in human Hep3B cells assessed as decrease of phosphorylated IGF1R level after 12 hrs by Western blotting; assay type: cell-based; settings: Hep 3B2
Summary of the method: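 Hep3B cells were exposed to a range of concentrations for 12 h at 37 C, with DMSO as vehicle control. They were lysed in Tris-HCl pH 7.9 buffer containing Triton X-100, SDS, NaF, orthovanadate and protease inhibitors, then centrifuged. Lysates were immunoblotted with anti-pY1135/1136-IGF-1R, and IGF-1R β-subunit served as loading control.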

PC-3 = experiment: Growth inhibition of human PC3 cells; assay type: functional
[4] = read-out: pLC50 (the source's name) (converted)

Insulin-like growth factor 1 receptor (Homo sapiens), sequence (P08069 31-736 limits assumed): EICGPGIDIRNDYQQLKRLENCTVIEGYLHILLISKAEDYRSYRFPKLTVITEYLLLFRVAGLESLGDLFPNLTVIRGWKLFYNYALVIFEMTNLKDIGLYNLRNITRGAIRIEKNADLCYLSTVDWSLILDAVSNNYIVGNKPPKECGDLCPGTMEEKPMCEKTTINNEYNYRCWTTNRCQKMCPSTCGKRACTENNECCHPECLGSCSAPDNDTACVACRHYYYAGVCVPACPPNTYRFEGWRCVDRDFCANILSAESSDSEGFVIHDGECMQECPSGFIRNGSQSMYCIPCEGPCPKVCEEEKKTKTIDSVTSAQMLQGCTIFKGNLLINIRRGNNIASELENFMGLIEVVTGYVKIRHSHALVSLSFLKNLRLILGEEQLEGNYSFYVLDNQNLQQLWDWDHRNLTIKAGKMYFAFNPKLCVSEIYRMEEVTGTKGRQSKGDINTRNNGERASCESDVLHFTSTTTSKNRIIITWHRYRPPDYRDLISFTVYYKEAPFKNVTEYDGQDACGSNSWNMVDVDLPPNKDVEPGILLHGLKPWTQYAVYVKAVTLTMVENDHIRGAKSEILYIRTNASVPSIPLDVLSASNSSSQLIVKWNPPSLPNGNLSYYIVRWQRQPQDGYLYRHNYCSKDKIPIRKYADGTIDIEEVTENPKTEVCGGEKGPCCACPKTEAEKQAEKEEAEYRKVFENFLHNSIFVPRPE
Insulin-like growth factor 1 receptor (Homo sapiens), sequence (P08069 741-1367 limits assumed): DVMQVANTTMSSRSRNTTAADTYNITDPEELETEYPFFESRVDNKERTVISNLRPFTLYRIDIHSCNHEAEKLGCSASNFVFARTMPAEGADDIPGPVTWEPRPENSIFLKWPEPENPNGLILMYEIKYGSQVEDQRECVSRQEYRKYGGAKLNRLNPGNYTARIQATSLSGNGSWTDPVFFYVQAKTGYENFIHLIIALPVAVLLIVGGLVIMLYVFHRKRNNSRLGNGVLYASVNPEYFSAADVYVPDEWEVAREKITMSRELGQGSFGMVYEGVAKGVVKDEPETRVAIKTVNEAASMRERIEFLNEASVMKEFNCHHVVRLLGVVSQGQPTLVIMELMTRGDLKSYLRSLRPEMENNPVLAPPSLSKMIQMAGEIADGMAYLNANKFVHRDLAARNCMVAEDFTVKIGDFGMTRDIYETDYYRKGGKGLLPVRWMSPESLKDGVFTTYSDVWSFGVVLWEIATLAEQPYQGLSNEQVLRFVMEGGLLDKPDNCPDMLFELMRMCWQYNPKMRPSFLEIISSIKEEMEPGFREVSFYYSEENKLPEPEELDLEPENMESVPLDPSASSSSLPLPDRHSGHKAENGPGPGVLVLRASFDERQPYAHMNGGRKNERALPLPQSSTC
UGT1A1, sequence (P22309 whole entry): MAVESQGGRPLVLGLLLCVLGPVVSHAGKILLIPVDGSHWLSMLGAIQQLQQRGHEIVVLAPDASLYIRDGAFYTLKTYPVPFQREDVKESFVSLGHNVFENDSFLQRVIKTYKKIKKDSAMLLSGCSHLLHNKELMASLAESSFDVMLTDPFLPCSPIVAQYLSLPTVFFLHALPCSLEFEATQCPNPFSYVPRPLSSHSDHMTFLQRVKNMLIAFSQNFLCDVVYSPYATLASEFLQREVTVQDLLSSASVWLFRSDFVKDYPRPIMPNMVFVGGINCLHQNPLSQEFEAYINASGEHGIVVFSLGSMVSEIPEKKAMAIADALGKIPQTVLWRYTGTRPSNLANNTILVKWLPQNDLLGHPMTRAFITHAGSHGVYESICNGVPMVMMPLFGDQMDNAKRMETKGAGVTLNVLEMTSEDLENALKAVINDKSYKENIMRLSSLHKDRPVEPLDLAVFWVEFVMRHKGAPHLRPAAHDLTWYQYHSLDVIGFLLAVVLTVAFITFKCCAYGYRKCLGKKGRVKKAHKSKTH

Which GI50 (NCI/ADR-RES) does the source give for `COc1ccc2[nH]c(-c3cccc(F)c3)cc(=O)c2c1O` here?
The GI50 was 0.0209 µM.

And the CC50 (NCI/ADR-RES; [4])?
The CC50 was 40.7 µM.

And the TGI (NCI/ADR-RES; read-out: pTGI (converted))?
The TGI was 0.0537 µM.

And the GI50 (OVCAR-4)?
Its GI50 is 0.0437 µM.

What about the CC50 (OVCAR-4; [4]) of the same molecule?
The CC50 was > 100 µM.

What about the TGI (OVCAR-4; read-out: pTGI (converted)) of the same molecule?
The TGI was 9.12 µM.

What about the CC50 (Malme-3M; [4]) of the same molecule?
Its CC50 is > 100 µM.

And the TGI (Malme-3M; read-out: pTGI (converted))?
Its TGI is 52.5 µM.

And the GI50 (HCT-15)?
The GI50 was 0.0355 µM.

And the CC50 (HCT-15; [4])?
Its CC50 is > 100 µM.

What about the TGI (HCT-15; read-out: pTGI (converted)) of the same molecule?
Its TGI is 14.8 µM.

And the GI50 (NCI-H23)?
Its GI50 is 0.0347 µM.

What about the CC50 (NCI-H23; [4]) of the same molecule?
The CC50 was > 100 µM.

What about the TGI (NCI-H23; read-out: pTGI (converted)) of the same molecule?
The TGI was 13.8 µM.

And the GI50 (SF-295)?
The GI50 was 0.0257 µM.

And the CC50 (SF-295; [4])?
Its CC50 is 53.7 µM.

And the TGI (SF-295; read-out: pTGI (converted))?
Its TGI is 10.5 µM.

What about the inhibition [1] of the same molecule?
Its inhibition is 57%.

And the GI50 (786-0)?
Its GI50 is 0.0501 µM.

And the CC50 (786-0; [4])?
Its CC50 is 89.1 µM.

What about the TGI (786-0; read-out: pTGI (converted)) of the same molecule?
The TGI was 16.2 µM.

And the GI50 (OVCAR-8)?
The GI50 was 0.0562 µM.

What about the CC50 (OVCAR-8; [4]) of the same molecule?
The CC50 was 81.3 µM.

And the TGI (OVCAR-8; read-out: pTGI (converted))?
The TGI was 16.2 µM.

What about the GI50 (UO-31) of the same molecule?
Its GI50 is 0.0513 µM.

What about the CC50 (UO-31; [4]) of the same molecule?
Its CC50 is 39.8 µM.

What about the TGI (UO-31; read-out: pTGI (converted)) of the same molecule?
The TGI was 10.2 µM.

And the GI50 (SK-OV-3)?
The GI50 was 0.0355 µM.

What about the CC50 (SK-OV-3; [4]) of the same molecule?
The CC50 was 37.2 µM.

What about the TGI (SK-OV-3; read-out: pTGI (converted)) of the same molecule?
Its TGI is 10.7 µM.

And the GI50 (A498)?
The GI50 was 0.0246 µM.

What about the CC50 (A498; [4]) of the same molecule?
The CC50 was 41.7 µM.

And the TGI (A498; read-out: pTGI (converted))?
Its TGI is 0.209 µM.

What about the GI50 (IGROV-1) of the same molecule?
Its GI50 is 0.0269 µM.

And the TGI (IGROV-1; read-out: pTGI (converted))?
The TGI was 0.0933 µM.

And the IC50 [2]?
Its IC50 is 0.07 µM.

And the GI50 (K562)?
The GI50 was 0.024 µM.

And the CC50 (K562; [4])?
The CC50 was > 100 µM.

What about the TGI (K562; read-out: pTGI (converted)) of the same molecule?
Its TGI is 0.204 µM.

And the inhibition at 10 µM (UGT1A1)?
Its inhibition at 10 µM is 86%.

And the GI50 (SK-MEL-5)?
The GI50 was 0.0295 µM.

What about the CC50 (SK-MEL-5; [4]) of the same molecule?
The CC50 was 18.2 µM.

What about the TGI (SK-MEL-5; read-out: pTGI (converted)) of the same molecule?
The TGI was 0.2 µM.

And the IC50 (HL-60)?
The IC50 was 0.03 µM.

And the GI50 (UACC-257)?
The GI50 was 0.0339 µM.

What about the CC50 (UACC-257; [4]) of the same molecule?
Its CC50 is > 100 µM.

And the TGI (UACC-257; read-out: pTGI)?
The TGI was > 100 µM.

What about the GI50 (OVCAR-3) of the same molecule?
Its GI50 is 0.0191 µM.

What about the CC50 (OVCAR-3; [4]) of the same molecule?
The CC50 was 30.2 µM.

What about the TGI (OVCAR-3; read-out: pTGI (converted)) of the same molecule?
The TGI was 0.0407 µM.

And the GI50 (HOP-92)?
The GI50 was 4.9 µM.

What about the CC50 (HOP-92; [4]) of the same molecule?
Its CC50 is > 100 µM.

And the TGI (HOP-92; read-out: pTGI (converted))?
The TGI was 36.3 µM.

And the GI50 (SNB-19)?
Its GI50 is 0.0288 µM.

And the CC50 (SNB-19; [4])?
Its CC50 is > 100 µM.

What about the TGI (SNB-19; read-out: pTGI (converted)) of the same molecule?
The TGI was 0.437 µM.

And the inhibition [3]?
Its inhibition is “Dose-dependent effect”.

And the GI50 (PC-3)?
The GI50 was 0.0324 µM.

And the CC50 (PC-3; [4])?
The CC50 was 70.8 µM.

And the TGI (PC-3; read-out: pTGI (converted))?
The TGI was 15.5 µM.
